Reference: ChEMBL document CHEMBL1139000, “N-Glycosyl-thiophene-2-carboxamides: effects on endothelial cell growth in the presence and absence of bFGF--a significant increase in potency using per-O-acetylated sugar analogues” (2006)
Activity calls are given as the source filed them. The rule behind the calls is not given here.

What was measured:
AEC [1] = assay: Antiproliferative activity against 10% FBS-induced BAEC at 500 uM after 24 hrs assessed by inhibition of [3H]thymidine uptake relative to control; assay type: functional, Bos taurus; set-up: scale not given: the % may be the effect or the level left
Method in brief: (§1)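 Bovine aortic endothelial cells seeded at 30,000 cells/well in complete medium (10% foetal bovine serum) and allowed 24 h adhesion. Compounds then added and cells cultured 20 h at 37 °C, 5% CO2. [3H]thymidine pulse for a further 4 h (24 h total exposure). Cells lysed with 0.1 N NaOH and incorporated label counted by scintillation. Values are % of control-treated cells, mean ± SEM of three separate experiments, each in triplicate.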

AEC [2] = assay: Antiproliferative activity against 10% FBS-induced BAEC at 500 uM after 24 hrs assessed by inhibition of [3H]thymidine uptake; assay type: functional, Bos taurus; set-up: scale not given: the % may be the effect or the level left; method in brief: as §1
AEC [3] = assay: Antiproliferative activity against 10% FBS-induced BAEC at 100 uM after 24 hrs assessed by inhibition of [3H]thymidine uptake; assay type: functional, Bos taurus; set-up: scale not given: the % may be the effect or the level left; method in brief: as §1
AEC [4] = assay: Antiproliferative activity against bFGF-stimulated BAEC at 80 uM after 48 hrs assessed by inhibition of [3H]thymidine uptake; assay type: functional, cell-based; conditions: Bos taurus
Method in brief: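 BAECs seeded at 30,000 cells/well and starved 24 h in 0.5% foetal bovine serum. Then incubated 48 h with bFGF (10 ng/mL) with or without compound. [3H]thymidine (2 µCi/mL) added for the last 4 h. Lysis in 0.1 N NaOH, scintillation counting. Triplicate values from three separate experiments; Student's t test against control and against bFGF treatment.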

AEC [5] = assay: Antiproliferative activity against 10% FBS-induced BAEC at 80 uM after 24 hrs assessed by inhibition of [3H]thymidine uptake; assay type: functional, Bos taurus; set-up: scale not given: the % may be the effect or the level left; method in brief: as §1
AEC [6] = assay: Antiproliferative activity against 10% FBS-induced BAEC at 3.3 uM after 24 hrs assessed by inhibition of [3H]thymidine uptake; assay type: functional, cell-based; conditions: Bos taurus; method in brief: as §1
AEC [7] = assay: Antiproliferative activity against 10% FBS-induced BAEC at 16 uM after 24 hrs assessed by inhibition of [3H]thymidine uptake; assay type: functional, Bos taurus; set-up: scale not given: the % may be the effect or the level left; method in brief: as §1
AEC [8] = assay: Antiproliferative activity against 10% FBS-induced BAEC upto 80 uM after 24 hrs assessed by inhibition of [3H]thymidine uptake; assay type: functional, cell-based; conditions: Bos taurus; method in brief: as §1

Cc1ccsc1C(=O)N[C@@H]1O[C@H](CO)[C@@H](O)[C@H](O)[C@H]1O gave an Activity (AEC [1]) of 84%.

O=C(N[C@@H]1O[C@H](CO)[C@@H](O)[C@H](O)[C@H]1O)c1sccc1Br was tested, and the Activity (AEC [2]) was 25%, the Activity (AEC [1]) was 75.4% and the Activity (AEC [3]) was 10%.

With CCc1ccc(C(=O)N[C@@H]2O[C@H](COC(C)=O)[C@@H](OC(C)=O)[C@H](OC(C)=O)[C@H]2OC(C)=O)s1 the Activity (AEC [4]) was “Active”, the Activity (AEC [5]) was 41% and the Activity (AEC [6]) was “inactive”. For the same compound, the Activity (AEC [7]) was 21%.

In the case of O=C(N[C@@H]1O[C@H](CO)[C@@H](O)[C@H](O)[C@H]1O)c1cccs1, the Activity (AEC [1]; Bos taurus) is reported as “inactive”.

In the case of Cc1ccc(C(=O)N[C@@H]2O[C@H](CO)[C@@H](O)[C@H](O)[C@H]2O)s1, the Activity (AEC [1]) is reported as 83%.

O=C(N[C@@H]1O[C@H](CO)[C@@H](O)[C@H](O)[C@H]1O)c1ccc(Br)s1 gave an Activity (AEC [1]) of 65%.

C#Cc1csc(C(=O)N[C@@H]2O[C@H](CO)[C@@H](O)[C@H](O)[C@H]2O)c1 was tested, and the Activity (AEC [1]) was 71%.

C#Cc1ccsc1C(=O)N[C@@H]1O[C@H](CO)[C@@H](O)[C@H](O)[C@H]1O was tested, and the Activity (AEC [1]) was 79.75%.

CCc1ccc(C(=O)N[C@@H]2O[C@H](CO)[C@@H](O)[C@H](O)[C@H]2O)s1 was tested, and the Activity (AEC [8]) was “inactive” and the Activity (AEC [1]) was 80.3%.
